# High-throughput results deposited in PubChem by The Scripps Research Institute Molecular Screening Center.
# The list is not random: actives were taken first. Their share in the collection is about 4.6%.
# OX1R antag-1: OX1R (HCRTR1) antagonists, primary screen, fluorescence, CHO/OX1R cells, Fluo-8 calcium, orexin A. Fluo-8 calcium fluorescence. 0.43% of 330,000 active. Orexin/Hypocretin receptor type 1 (Homo sapiens), O43613. inhibition, % at 5 µM;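 active = inhibition above its plate's threshold, mean inhibition of all tested compounds on the plate plus 3 SD, cut at about 37% in these data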;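 also: 0% = orexin A challenge wells and 100% = SB-334867-A antagonist wells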
# TAAR1 agonist: human TAAR1 agonists, primary screen, Fluo-8 calcium fluorescence, CHO RD-HGA16 cells; Trace amine-associated receptor 1 (Homo sapiens), Q96RJ0; vehicle wells 0%, saturating PEA agonist 100%; 0.99% of 360,000 active; activation, % at 3 µM;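 active = activation above the mean activation of all test compounds in the run plus 3 SD, cut at about 38% in these data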
#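 Assay system: CHO-derived RD-HGA16 cells with stable Gα16 and human TAAR1; timing: 17-24 h seeding, 75 min 37 °C dye, 30 min RT; read-out: % activation from peak over basal fluorescence ratio, DMSO-to-PEA scaled; measured by: kinetic Fluo-8 calcium fluorescence; benchmarks: low control DMSO, high control PEA (EC100); doses: 3 µM single concentration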
# OX1R antag-2: antagonists of human orexin 1 receptor (OX1R); OX1R-expressing cells, FRET antagonist read-out; inhibition, % at 6.6 µM; 1.8% of 330,000 active; AID 485270, 2010; in the data active = inhibition mostly above about 38%, no sharp cut-off; inactive = mostly below about 40%;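 also: 0% = agonist challenge alone and 100% = reference antagonist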
# GPR7 antagonist: GPR7 receptor antagonists, primary screen, cell-based, fluorescence, single concentration; 1.1% of 290,000 active; GPR7-expressing cells, fluorescence antagonist assay; Neuropeptides B/W receptor type 1 (Homo sapiens), P48145; inhibition, % at 4.4 µM; in the data active = inhibition above about 16%, passing the limit was not always enough;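 also: cells stimulated with the agonist NPW; 0% = agonist with vehicle and 100% = vehicle without agonist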
# Target sequence (P48145 whole entry, looked up): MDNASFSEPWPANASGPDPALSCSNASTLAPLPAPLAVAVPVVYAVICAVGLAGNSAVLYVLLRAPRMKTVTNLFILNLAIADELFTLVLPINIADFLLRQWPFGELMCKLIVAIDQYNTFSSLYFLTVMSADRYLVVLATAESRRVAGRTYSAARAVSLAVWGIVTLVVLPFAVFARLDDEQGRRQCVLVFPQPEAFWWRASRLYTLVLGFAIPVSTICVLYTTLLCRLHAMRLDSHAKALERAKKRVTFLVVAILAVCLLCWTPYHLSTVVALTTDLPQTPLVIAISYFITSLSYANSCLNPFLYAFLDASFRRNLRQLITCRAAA
# TAAR1 antagonist: human TAAR1 antagonists, primary screen, Fluo-8 calcium fluorescence, CHO RD-HGA16 cells | Trace amine-associated receptor 1 (Homo sapiens), Q96RJ0 | antagonist | inhibition, % at 3 µM | 1.5% of 360,000 active;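 active = inhibition above a per-plate cutoff, the mean inhibition of test compounds on that plate plus 3 SD, cut at about 49% in these data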;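 also: 0% = DMSO plus EC80 beta-PEA response and 100% = DMSO alone without agonist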
#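 Assay system: RD-HGA16 CHO cells with stable hTAAR1 and Gα16 / Reagent: EC80 β-phenethylamine stimulus / Doses: 3 µM, single point / Timing: dye loading 75 min at 37 °C, then 30 min room temperature / Measured by: Fluo-8 intracellular calcium dye fluorescence, real-time kinetic reads / Controls: vehicle wells and EC80 agonist wells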
# CHO parental Ca: ATP-evoked calcium signal inhibitors, parental CHO, primary screen, counter-screen for OX1R antagonist project, cell-based, fluorescence, Fluo-8 calcium dye; 0.63% of 330,000 active; inhibition, % at 5.6 µM; parental CHO-K1, ATP-induced calcium, Fluo-8 fluorescence;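 active = inhibition above that plate's mean sample inhibition plus 3 SD, cut at about 26% in these data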;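 also: 0% = ATP-challenged DMSO wells and 100% = DMSO wells without ATP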
#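 Material: parental CHO cells / Compound: single nominal dose of 5.6 µM per compound / Signal: Fluo-8 fluorescence / Replicates: singlicate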
# Starred values were filed as active, the others as inactive; . = no result shown.
SMILES,OX1R antag-1,TAAR1 agonist,OX1R antag-2,GPR7 antagonist,TAAR1 antagonist,CHO parental Ca
N/C(=N\OC(=O)c1ccc([N+](=O)[O-])cc1Cl)c1ccccn1,-28,1,54*,-6,-24,-16
CCOc1ccc(NC(=S)NCc2ccc3[nH]c(C)cc3c2)cc1,-11,15,18,-5,11,-13
O=C(Nc1cccc(-c2cn3ccccc3n2)c1)c1cccs1,2,2,71*,5,-3,-4
COc1ccccc1-c1oc2ccccc2c1C#CC1(N)CCCCC1,6,38*,4,.,8,4
CCOc1ccc(/C=N/n2c(C3CCCCC3)n[nH]c2=S)cc1,-21,0,-10,-2,-2,-9
COc1ccc(CC(=O)Nc2ccc(-c3nnc(-c4ccccc4)o3)cc2)cc1OC,-7,.,10,-1,.,-11
Cc1ccccc1NC(=O)c1cc(S(=O)(=O)N2CCOCC2)ccc1F,0,7,47*,4,8,-1
Cc1ccc(NC(=O)c2cccc(S(=O)(=O)NCc3ccccc3)c2)nc1,1,6,59*,.,-2,12
Cc1ccc(C(C)C)c(OCCN(C)C)c1,-18,7,8,-7,10,-9
CC(C)n1ncc2c(C(=O)Nc3ccccc3SCC(N)=O)cc(C3CC3)nc21,.,13,.,.,49*,.
COc1ccc(Cn2ccnc2CO)cc1[N+](=O)[O-],-12,6,12,-13,2,-1
COc1ccc2nc(SCC(=O)NN)cc(C)c2c1,20,-1,49*,-4,-12,-25
CCC(CC)N=C1NS(=O)(=O)c2cc([N+](=O)[O-])ccc21,-7,3,55*,-6,7,-12
CCOc1ccc(N(C)S(=O)(=O)c2cc(-c3cc(C)no3)ccc2CC)cc1,43*,2,17,6,58*,64*
CCOc1ccc(NC(=O)/C(C#N)=C/c2cn(CC(=O)O)c3ccccc23)cc1,.,-1,.,-13,-18,.
CN(CCO)c1cc(Sc2nc3ccccc3s2)c2nonc2c1[N+](=O)[O-],70*,18,67*,-11,39,88*
CCc1ccc(Nc2nnc(SCC(=O)Nc3sccc3C(N)=O)s2)cc1,-5,15,26,-9,39,-25
O=C1CCCN2N=C(SCC(=O)Nc3cccc(C(F)(F)F)c3)SC2=N1,-14,25,29,4,2,37*
CC(=O)c1ccc(N2CCN(C(=S)Nc3ccccc3)CC2)cc1,-15,18,12,8,-2,0
CCN1CCN(C2=C(NS(=O)(=O)c3ccccc3)C(=O)c3ccccc3C2=O)CC1,-4,0,74*,-12,-9,-16
COc1ccc(C(=O)CN2CCN(c3ncccn3)CC2)cc1,-7,6,-3,-13,-1,-3
CC(C)(C)C(=O)/C=c1\s/c(=C\c2ccc(-c3ccc([N+](=O)[O-])cc3)o2)c(=O)n1CC(=O)NC(N)=O,71*,53*,9,10,59*,64*
COc1cc(/C=C(\C#N)c2nc3c(s2)CCCC3)ccc1O,94*,.,14,3,.,82*
OC(COc1ccccc1)Cn1c2ccccc2c2ccccc21 (stereo unspecified),-7,8,11,-2,-19,-4
CCN1CCN(S(=O)(=O)c2cc(OCC(=O)NC3CCCCC3)c(C)cc2Cl)CC1,-19,13,6,10,0,-3
SMILES,OX1R antag-1,TAAR1 agonist,OX1R antag-2,GPR7 antagonist,TAAR1 antagonist,CHO parental Ca
CCN1C(=O)C(CC(=O)Nc2ccc(OC)cc2)N(CCc2ccc(OC)cc2)C1=S (stereo unspecified),11,28,0,2,51*,-24
COCC(C)NC(=O)CSc1ncnc2sc(-c3ccccc3)cc12 (stereo unspecified),-20,0,25,-7,7,-5
CC(CCCN1CCCC1)Nc1ccnc2cc(Cl)ccc12 (stereo unspecified),.,0,.,.,-2,.
O=[N+]([O-])/C=C/c1cn(Cc2ccc(F)cc2)c2ccccc12,-2,1,13,12,-21,24
O=C1CCC(C(=O)Nc2ccc(Cl)cc2)N1 (stereo unspecified),-19,7,1,-13,5,-8
COc1cc(/C=N/NC(=S)NCCN2CCOCC2)cc(OC)c1O,2,2,22,-11,5,-9
Cc1ccc(NC(=S)NCc2ccc(S(N)(=O)=O)cc2)cc1Cl,1,16,2,20*,23,5
CN(CCc1ccccn1)C(=O)Nc1ccc(Cl)cc1,1,10,6,9,10,-2
CC(C)C[C@H]1CN=C(Nc2ccccc2)N1CCc1cccc(F)c1,87*,.,8,.,.,50*
COc1ccc(OC)c(NS(=O)(=O)c2ccc(Cl)s2)c1,-7,3,7,6,2,-3
COC(=O)c1cc(NC(=O)CN(c2ccccc2OC)S(=O)(=O)c2ccccc2)ccc1Cl,0,7,17,13,51*,-10
COc1ccc(CCn2c(SCC(=O)Nc3cc(C)on3)nc3ccsc3c2=O)cc1OC,-14,9,20,-11,32,-1
O=C(c1cnn2c(C(F)(F)F)cc(-c3ccco3)nc12)N1CCCCCC1,-15,3,25,3,-8,-15
CCCCS(=O)(=O)/C=C\C=C/S(=O)(=O)CCCC,-30,.,13,40*,.,2
COC(=O)[C@]12CCCCC=C1N(Cc1ccc3c(c1)OCO3)C(=O)[C@H](CC(=O)NCc1ccc(OC)c(OC)c1)C2,.,14,.,.,59*,.
COc1ccc(/C=N/OC(=O)Nc2ccccc2)cc1[N+](=O)[O-],-6,16,3,-5,12,-5
N#Cc1c(NC(=O)CCn2cnc3ccccc3c2=O)oc(-c2ccccc2)c1-c1ccccc1,-34,4,25,18*,-3,-22
CCCc1nnc(NC(=O)Cn2c(=O)oc3ccccc32)s1,-16,20,-2,-10,12,2
CN(Cc1ccccc1)C(=O)c1ccc(NC(=O)Cc2ccc(NC(=O)C3CCCN(C(=O)c4ccccc4)C3)cc2)cc1 (stereo unspecified),.,1,.,.,0,.
